Data taken from ChEMBL document CHEMBL4138048, “Synthesis of substituted 2H-benzo[e]indazole-9-carboxylate as a potent antihyperglycemic agent that may act through IRS-1, Akt and GSK-3β pathways” (Medchemcomm, 2017).
Activity calls are given as the source filed them. The calls are words filed in the database; no cut-off is given here.

Test system: L6
Assay: Stimulation of [3H]2-deoxyglucose uptake in rat L6 cells at 10 uM incubated for 16 hrs by scintillation counting method
Assay type: functional, cell-based
Method in brief: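 L6 myotubes incubated with the compound […]; insulin at 100 nM for 20 min served as the positive control. Uptake of ³H-2-deoxyglucose measured and expressed as fold stimulation relative to the control condition.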

For `COC(=O)c1c(S(C)(=O)=O)cc(-c2ccc(F)cc2)c2c1-c1cn(-c3ccccc3)nc1CC2`, the Activity was “inactive”.
